Source: PubChem (The Scripps Research Institute Molecular Screening Center)
GPR7 antag: human neuropeptides B/W receptor 1 antagonism; P48145; GPR7-expressing cells, fluorescence antagonist assay; inhibition, % at 4.4 µM; 290,000 compounds, 1.1% hits; AID 1861; in the data active = inhibition above about 16%, passing the limit was not always enough;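 note: cells stimulated with the agonist NPW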
Target sequence (P48145 whole entry, looked up): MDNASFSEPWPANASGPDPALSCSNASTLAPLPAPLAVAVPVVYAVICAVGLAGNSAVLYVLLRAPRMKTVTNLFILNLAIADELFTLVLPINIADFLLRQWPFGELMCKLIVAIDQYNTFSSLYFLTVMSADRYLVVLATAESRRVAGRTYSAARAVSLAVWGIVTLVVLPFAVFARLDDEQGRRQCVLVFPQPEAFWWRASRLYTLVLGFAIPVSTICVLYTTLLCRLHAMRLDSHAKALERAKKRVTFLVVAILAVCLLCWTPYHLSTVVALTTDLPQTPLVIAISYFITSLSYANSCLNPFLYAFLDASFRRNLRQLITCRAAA
TAAR1 antagonist: human TAAR1 antagonism; Q96RJ0; CHO RD-HGA16 TAAR1, Fluo-8 calcium fluorescence, antagonist; inhibition, % at 3 µM; 360,000 compounds, 1.5% hits; AID 624466;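 active = inhibition above a per-plate cutoff, the mean inhibition of test compounds on that plate plus 3 SD, cut at about 49% in these data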
Target sequence (Q96RJ0 whole entry, looked up): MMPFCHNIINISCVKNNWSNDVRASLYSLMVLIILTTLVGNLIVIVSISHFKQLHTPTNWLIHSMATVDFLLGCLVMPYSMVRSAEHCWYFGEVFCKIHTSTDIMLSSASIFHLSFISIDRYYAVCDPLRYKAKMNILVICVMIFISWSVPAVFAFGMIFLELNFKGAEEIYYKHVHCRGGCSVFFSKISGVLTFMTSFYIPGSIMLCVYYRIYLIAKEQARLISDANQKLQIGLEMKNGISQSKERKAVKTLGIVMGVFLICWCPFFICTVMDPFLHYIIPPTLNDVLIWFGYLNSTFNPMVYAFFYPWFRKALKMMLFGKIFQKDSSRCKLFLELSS
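Test system – hTAAR1-expressing CHO RD-HGA16 cells, Gα16-coupled · Also added – β-PEA at EC80 concentration, post-compound challenge · Compound – 3 µM, single point · Incubation – dye loading 75 min at 37 °C, then 30 min room temperature · Measured by – Fluo-8 intracellular calcium dye fluorescence, real-time kinetic reads · Benchmarks – vehicle and agonist controls · Replicates – singlicate, one well per test compound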
OX1R antag-1: blocks the human orexin 1 receptor | inhibition, % at 6.6 µM | O43613 | 330,000 compounds, 1.8% hits | OX1R-expressing cells, FRET antagonist read-out; in the data active = inhibition mostly above about 38%, no sharp cut-off; inactive = mostly below about 40%
TAAR1 ag: agonists of human TAAR1 | activation, % at 3 µM | CHO RD-HGA16 TAAR1, Fluo-8 calcium fluorescence; vehicle wells 0%, saturating PEA agonist 100% | 360,000 compounds, 0.99% hits | Q96RJ0;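 active = activation above the mean activation of all test compounds in the run plus 3 SD, cut at about 38% in these data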
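Test system: RD-HGA16 (CHO) cells co-expressing Gα16 and hTAAR1 | Doses: Single dose, 3 µM | Schedule: 17-24 h seeding, 75 min 37 °C dye, 30 min RT | Evaluation: % activation from peak over basal fluorescence ratio, DMSO-to-PEA scaled | Technique: Kinetic Fluo-8 calcium fluorescence | Benchmarks: Low control DMSO, high control PEA (EC100)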
CHO parental Ca: counter-screen for OX1R antagonists: effect in parental CHO cells. parental CHO-K1, ATP-induced calcium, Fluo-8 fluorescence. inhibition, % at 5.6 µM. 330,000 compounds, 0.63% hits. AID 463079;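 active = inhibition above that plate's mean sample inhibition plus 3 SD, cut at about 26% in these data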
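Assay system: untransfected parental CHO cell line. Also added: ATP agonist challenge. Dosing: one dose, 5.6 µM nominal. Measured by: Fluo-8 fluorescence. Read-out: % inhibition. Benchmarks: ATP wells versus no-ATP DMSO wells. Repeats: no replicates.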
OX1R antag-2: blocks the human orexin 1 receptor; O43613; CHO/OX1R cells, Fluo-8 calcium fluorescence, orexin A; inhibition, % at 5 µM; 330,000 compounds, 0.43% hits; AID 434989;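 active = inhibition above its plate's threshold, mean inhibition of all tested compounds on the plate plus 3 SD, cut at about 37% in these data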
TAAR1 ag conf: human TAAR1 agonism, confirmed | CHO RD-HGA16 TAAR1, Fluo-8 calcium fluorescence; scaled: DMSO 0%, maximal phenethylamine 100% | 2,400 compounds, 82% hits | shares compounds with TAAR1 ag | activation, % at 3 µM;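 active = activation above a cutoff set at the run's mean compound activation plus 3 SD, cut at about 39% in these data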
Ga16 ag counter: nonselective agonism, TAAR1 counter-screen; 2,400 compounds, 50% hits; activation, % at 3 µM; shares compounds with TAAR1 ag; CHO-Ga16 parental, Fluo-8 calcium fluorescence; normalized to maximal ATP response, DMSO zero;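 active = activation above the run cutoff, the mean activation over all tested wells plus 3 SD, cut at about 12% in these data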
TAAR1 desensitize: counter-screen for human TAAR1 agonists: agonists that desensitize TAAR1. CHO RD-HGA16 hTAAR1, Fluo-8 calcium, beta-PEA response inhibition. AID 651951. 2,400 compounds, 46% hits. inhibition, % at 3 µM. shares compounds with TAAR1 ag;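 active = inhibition above the run cutoff, the mean inhibition of all test compounds plus 3 SD, cut at about 49% in these data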;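 note: beta-PEA stimulus applied at its EC80; loss of beta-PEA calcium signal after compound pretreatment read as receptor desensitization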
Ga16 antag count: nonselective Ga16 antagonism, counter-screen. AID 651952. 2,400 compounds, 39% hits. shares compounds with TAAR1 ag. CHO-Ga16 ATP-induced calcium, Fluo-8 fluorescence. inhibition, % at 3 µM;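 active = inhibition above the plate's mean compound inhibition plus 3 SD, computed per plate, cut at about 22% in these data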
Of the large screens only hits and unclear results are named; the others gave an inactive call (follow-up assays come after a bar, where shown). Shown are actives, neighbours in structure and some others; about 4.6% of the full set was active somewhere.

Cc1ccc(CC2(OCCN(C)C)CCC(C(C)(C)C)CC2)cc1 (centres undefined)	TAAR1 ag 63 (no result: GPR7 antag, OX1R antag-1, CHO parental Ca, OX1R antag-2) | TAAR1 ag conf 85 | Ga16 ag counter 45 | TAAR1 desensitize 75 | Ga16 antag count 41
COc1cc2c(c(OC)c1OC)[C@@]1(c3ccccc3)CCCCC[C@H]1[C@@H]2NC(=O)C(F)(F)F	none (no result: GPR7 antag, OX1R antag-1, CHO parental Ca, OX1R antag-2)
COc1ccc(Cl)cc1NC(=O)C(OC)c1ccccc1 (centres undefined)	none
Cc1cc(C)n(CCNC(=O)c2cc(COc3ccc4ncccc4c3)on2)n1	none
OC(Cn1ccnc1)c1ccc(Cl)cc1Cl (centres undefined)	none
CCOC(=O)c1c(C)[nH]c(C(=O)COC(=O)c2cnccn2)c1C	TAAR1 ag 74 (no result: GPR7 antag) | TAAR1 ag conf inactive | Ga16 ag counter inactive | TAAR1 desensitize inactive | Ga16 antag count inactive
FC(F)(F)c1ccccc1NC(=S)N1CCc2ccccc2C1	TAAR1 ag 80 | TAAR1 ag conf 96 | Ga16 ag counter 18 | TAAR1 desensitize inactive | Ga16 antag count inactive
Cc1ccc(OC(C)C(=O)Nc2ccc(S(=O)(=O)N3CCOCC3)cc2)cc1 (centres undefined)	TAAR1 ag 66 | TAAR1 ag conf 77 | Ga16 ag counter 51 | TAAR1 desensitize inactive | Ga16 antag count 33
COc1ccc(NC(=O)/C(=C\c2ccc3c(c2)OCO3)NC(C)=O)cc1	none
CCOc1ccc(NS(=O)(=O)c2ccc(C(=O)NCC(c3cccs3)N3CCOCC3)cc2)cc1 (centres undefined)	TAAR1 antagonist 83, TAAR1 ag 126 (no result: GPR7 antag) | TAAR1 ag conf 106 | Ga16 ag counter 68 | TAAR1 desensitize 78 | Ga16 antag count 51
O=C(COC(=O)CSc1ccc(F)cc1)NCC1CCCCC1	none
COc1ccc(CNC(=O)Nc2nc(C(N)Cc3ccc(F)cc3)cs2)cc1 (centres undefined)	TAAR1 antagonist 59, TAAR1 ag 57 (no result: GPR7 antag, OX1R antag-1, CHO parental Ca, OX1R antag-2) | TAAR1 ag conf 70 | Ga16 ag counter 34 | TAAR1 desensitize 66 | Ga16 antag count 59
CCOc1ccccc1NC(=O)N1CCCc2ccccc21	none (no result: OX1R antag-1, CHO parental Ca, OX1R antag-2)
O=C(CSc1n[nH]c(-c2ccncc2)n1)Nc1ccc(Cl)c(Cl)c1	TAAR1 ag 102 | TAAR1 ag conf 66 | Ga16 ag counter 60 | TAAR1 desensitize inactive | Ga16 antag count 22
CN(Cc1ccccc1)C(=O)c1ccc(Nc2nc(C(N)Cc3ccc(C(F)(F)F)cc3)cs2)nc1 (centres undefined)	TAAR1 antagonist 75, TAAR1 ag 64 (no result: GPR7 antag, OX1R antag-1, CHO parental Ca, OX1R antag-2) | TAAR1 ag conf 59 | Ga16 ag counter 30 | TAAR1 desensitize 63 | Ga16 antag count 70
CC1CN(C)CCC1OC(=O)c1ccccc1 (centres undefined)	none (no result: OX1R antag-1, CHO parental Ca, OX1R antag-2)
CN(C)c1ccc(/C=C2\SC(=S)N(Nc3ncc(C(F)(F)F)cc3Cl)C2=O)cc1	TAAR1 antagonist 87, TAAR1 ag 123, CHO parental Ca 76, OX1R antag-2 100 | TAAR1 ag conf 76 | Ga16 ag counter 122 | TAAR1 desensitize 77 | Ga16 antag count 90
O=[N+]([O-])c1cccc(NC(=S)N2CCc3ccccc3C2)c1	TAAR1 ag 55 | TAAR1 ag conf 50 | Ga16 ag counter inactive | TAAR1 desensitize inactive | Ga16 antag count inactive
O=C(Nc1cccc(Cl)c1)/C(=C\c1cccnc1)NC(=O)c1ccco1	none
COc1ccc(NC(=O)Nc2ccc3c(c2)CCC3)cc1OC	none
O=C(Cn1nnc2ccccc2c1=O)NCCc1ccc(Cl)cc1Cl	TAAR1 ag 54 | TAAR1 ag conf inactive | Ga16 ag counter inactive | TAAR1 desensitize inactive | Ga16 antag count inactive
O=S(=O)(NN1CCOCC1)c1ccc(Br)s1	none
CC(OC(=O)C1CC2CCCC(C1)C2=O)C(=O)Nc1cccc([N+](=O)[O-])c1 (centres undefined)	none (no result: GPR7 antag)
CCCCN(C)C(=O)c1ccc(Nc2nc(C(N)Cc3ccccc3)cs2)nc1 (centres undefined)	TAAR1 ag 49 (no result: GPR7 antag, OX1R antag-1, CHO parental Ca, OX1R antag-2) | TAAR1 ag conf 73 | Ga16 ag counter 16 | TAAR1 desensitize 54 | Ga16 antag count 32
O=C(COc1cccnc1[N+](=O)[O-])Nc1cccc2ccccc12	none (no result: GPR7 antag, TAAR1 antagonist, TAAR1 ag)
COc1ccc(CC(N)c2csc(NC(=O)CCc3ccccc3)n2)cc1 (centres undefined)	TAAR1 antagonist 59, TAAR1 ag 62 (no result: GPR7 antag, OX1R antag-1, CHO parental Ca, OX1R antag-2) | TAAR1 ag conf inactive | Ga16 ag counter 28 | TAAR1 desensitize inactive | Ga16 antag count 37
Cc1occc(=O)c1OCc1ccc(Cl)cc1Cl	none
Cc1ccc(S(=O)(=O)NC(=O)c2cc(C)n(C3CC3)c2C)cc1	none
O=C(CCCCl)N1CCc2[nH]c3ccccc3c2C1	TAAR1 antagonist 87, TAAR1 ag 89 (no result: GPR7 antag, OX1R antag-1, CHO parental Ca, OX1R antag-2) | TAAR1 ag conf 97 | Ga16 ag counter inactive | TAAR1 desensitize 92 | Ga16 antag count inactive
COc1ccc(NC(=O)Nc2nnc(CC(=O)NCc3ccccc3)s2)cc1	TAAR1 ag 44 | TAAR1 ag conf 54 | Ga16 ag counter inactive | TAAR1 desensitize inactive | Ga16 antag count inactive
CCOc1cc(S(=O)(=O)Nc2ccc(Cl)cn2)ccc1Cl	none
O=C(c1nc2ncccn2n1)N1CCc2ccccc2C1	TAAR1 ag 51 | TAAR1 ag conf 71 | Ga16 ag counter inactive | TAAR1 desensitize inactive | Ga16 antag count inactive
Cc1ccccc1C(=O)NNC(=S)NC(=O)c1ccccc1	TAAR1 antagonist 55, TAAR1 ag 123 | TAAR1 ag conf 135 | Ga16 ag counter 112 | TAAR1 desensitize 100 | Ga16 antag count 78
O=C(CCN1CCC(c2ccccc2)C1)c1ccc2c(c1)OCCO2 (centres undefined)	TAAR1 antagonist 83, TAAR1 ag 83 | TAAR1 ag conf 80 | Ga16 ag counter inactive | TAAR1 desensitize 86 | Ga16 antag count inactive
COc1ccc(C(=O)NNC(=O)CSc2nnc(COc3ccccc3)n2C)cc1	none
